Assays:
Cytochrome P450 3A4 = Cytochrome P450 3A4 (Homo sapiens, UniProt P08684); assay: Inhibition of CYP3A4 (unknown origin) using Luciferin-PPXE as substrate at 10 uM preincubated with enzyme and substrate for 5 mins followed by addition of NADPH regeneration system and measured after 60 mins by luminescence method; type: ADME
How it was run: (§1)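 P450-Glo luminescence assays with these substrates: Luciferin-ME (CYP1A2), Luciferin-PPXE (CYP3A4), Luciferin-H (CYP2C9), LuciferinH-EG (CYP2C19), Luciferin-ME-EG (CYP2D6). Compounds run in 1/3 serial dilutions from 10 µM in 0.5% DMSO with enzyme and substrate. After 5 min preincubation, NADPH regeneration reagent added; 60 min at 37 °C, then detection reagent for 30 min. Background subtracted.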

[1] = Inhibition of PI3K/mTOR in human MCF7 cells assessed as reduction of AKT phosphorylation at Ser473 residue measured after 3 hrs by western blot assay; type: cell-based; details: MCF7, 3 h
How it was run: (§2)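 MCF7 cells treated for 3 h across a dose range, washed and lysed with phosphatase and protease inhibitors. Lysates run on 10% SDS-PAGE and blotted, antibodies incubated overnight at 4 °C.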

[2] = Half life in BALB/c mouse at 5 mg/kg, iv measured for 8 hrs; type: ADME, organism-based; details: in vivo
How it was run: (§3)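 BALB/c mice dosed I.V. or P.O. at the stated dose; plasma levels followed for 8 h. Parameters from noncompartmental analysis: AUC (h.ng/ml), T1/2 (h), Cl (L/h/Kg), Vd (L/Kg), Cmax (ng/ml), Tmax (h).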

[3] = Inhibition of PI3K/mTOR in human MCF7 cells assessed as reduction of AKT phosphorylation at Thr308 residue measured after 3 hrs by western blot assay; type: cell-based; details: MCF7, 3 h; how it was run: as §2
Homo sapiens = species: Homo sapiens; assay: Selectivity ratio of IC50 for recombinant human GST tagged mTOR (1360 to 2549 residues) expressed in baculovirus expression system to IC50 for human full length p110alpha (1 to 1068 residues) expressed in baculovirus-infected Sf21 cells
How it was run: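 mTOR activity measured by LanthaScreen assay. PI3K-α activity measured by ADP Hunter Plus (ADP accumulation, fluorescence ex 544/em 580 nm), normalized to no-compound control and fitted to a sigmoid dose-response curve. IC50s are the average of two independent experiments. Ratio is mTOR IC50 over PI3K-α IC50.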

[4] = AUC(infinity) in BALB/c mouse at 10 mg/kg, po measured for 8 hrs; type: ADME, organism-based; set-up: route oral, time 8 hrs, dose 10 mg/kg; details: in vivo; how it was run: as §3
[5] = Volume of distribution in BALB/c mouse at 5 mg/kg, iv measured for 8 hrs; type: ADME, organism-based; details: in vivo
How it was run: (§4)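 Dosing in BALB-C mice intravenously or orally, with plasma sampled over 8 h. Parameters (AUC, T1/2, Cl, Vd, Cmax, Tmax) come from a noncompartmental model. Units: AUC h.ng/ml, Vd L/Kg, Cmax ng/ml, Tmax h.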

Cytochrome P450 2C9 = Cytochrome P450 2C9 (Homo sapiens, UniProt P11712); assay: Inhibition of CYP2C9 (unknown origin) using Luciferin-H as substrate at 10 uM preincubated with enzyme and substrate for 5 mins followed by addition of NADPH regeneration system and measured after 60 mins by luminescence method; type: ADME; how it was run: as §1
Cytochrome P450 1A2 = biological target: T1, Cytochrome P450 1A2 (Homo sapiens, UniProt P05177); assay: Inhibition of CYP1A2 (unknown origin) using Luciferin-ME as substrate at 10 uM preincubated with enzyme and substrate for 5 mins followed by addition of NADPH regeneration system and measured after 60 mins by luminescence method; type: ADME; how it was run: as §1
T1 sequence (P05177 whole entry): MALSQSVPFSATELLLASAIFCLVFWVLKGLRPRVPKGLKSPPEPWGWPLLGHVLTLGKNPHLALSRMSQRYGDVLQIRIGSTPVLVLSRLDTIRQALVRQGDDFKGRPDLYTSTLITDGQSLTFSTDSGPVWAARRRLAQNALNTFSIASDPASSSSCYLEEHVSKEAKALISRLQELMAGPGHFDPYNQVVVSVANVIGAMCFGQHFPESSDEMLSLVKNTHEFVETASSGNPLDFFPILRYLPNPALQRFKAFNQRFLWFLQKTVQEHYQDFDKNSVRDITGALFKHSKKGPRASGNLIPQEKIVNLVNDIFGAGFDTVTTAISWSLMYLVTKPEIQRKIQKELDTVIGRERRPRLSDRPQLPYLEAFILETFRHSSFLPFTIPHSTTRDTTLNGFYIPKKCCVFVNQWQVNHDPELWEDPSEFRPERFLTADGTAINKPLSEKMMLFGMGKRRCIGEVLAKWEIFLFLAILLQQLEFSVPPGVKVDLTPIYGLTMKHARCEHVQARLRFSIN

Cytochrome P450 2D6 = Cytochrome P450 2D6 (Homo sapiens, UniProt P10635); assay: Inhibition of CYP2D6 (unknown origin) using Luciferin-ME-EG as substrate at 10 uM preincubated with enzyme and substrate for 5 mins followed by addition of NADPH regeneration system and measured after 60 mins by luminescence method; type: ADME; how it was run: as §1
[6] = Plasma concentration in BALB/c mouse at 10 mg/kg, po measured for 8 hrs; type: ADME, organism-based; how it was run: as §4
[7] = biological target: Voltage-gated inwardly rectifying potassium channel KCNH2 (Homo sapiens, UniProt Q12809); assay: Inhibition of human ERG by fluorescence polarization assay
How it was run: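 Predictor h-ERG membrane preparations (sonicated) incubated with test compound dilutions and fluorescent tracer (working 4X tracer at 4 nM) at room temperature for ≥1 h. Read-out by fluorescence polarization, ex 530/25, em 590/35.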

[8] = Oral bioavailability in BALB/c mouse at 10 mg/kg measured for 8 hrs; type: ADME, organism-based; details: in vivo; how it was run: as §3
PI3K p110 beta/p85 alpha = PI3K p110 beta/p85 alpha (Homo sapiens, UniProt P42338); assay: Inhibition of human p110beta/p85alpha using PIP2 as substrate in presence of ATP measured by HTRF assay; type: protein-complex assay
[9] = biological target: PI3-kinase p110-alpha/p85-alpha (Homo sapiens, UniProt P42336, E542K); assay: Inhibition of p110alpha E542K mutant/p85alpha (unknown origin) using PIP2:3PS lipid kinase as substrate in presence of ATP measured by ADP-Glo lipid kinase assay; type: protein-complex assay
How it was run: (§5)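 Lipid kinase assay with PIP2:3PS substrate held at 3.25 µM. Activity normalized to no-compound control for each enzyme and fitted to a variable-slope sigmoidal dose-response curve.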

[10] = Inhibition of p110alpha E545K mutant/p85alpha (unknown origin) using PIP2:3PS lipid kinase as substrate in presence of ATP measured by ADP-Glo lipid kinase assay; set-up: species or system Homo sapiens; how it was run: as §5
[11] = Tmax in BALB/c mouse at 10 mg/kg, po measured for 8 hrs; type: ADME, organism-based; details: in vivo; how it was run: as §4
[12] = Cmax in BALB/c mouse at 10 mg/kg, po measured for 8 hrs; type: ADME, organism-based; set-up: route oral, dose 10 mg/kg, time 8 hrs; details: in vivo; how it was run: as §3
[13] = Inhibition of PI3K/mTOR in human U2OS cells assessed as inhibition of AKT1 phosphorylation at Ser473 residue by C-ELISA; type: cell-based
How it was run: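 U2OS osteosarcoma cells grown in 0.1% FBS and serum-stimulated. Endogenous phospho-AKT1 Ser473 quantified by cell-based ELISA with chemiluminescent substrate. Signal plotted against inhibitor concentration and fitted to a sigmoid dose-response curve.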

Voltage-gated inwardly rectifying potassium channel KCNH2, sequence (Q12809 whole entry): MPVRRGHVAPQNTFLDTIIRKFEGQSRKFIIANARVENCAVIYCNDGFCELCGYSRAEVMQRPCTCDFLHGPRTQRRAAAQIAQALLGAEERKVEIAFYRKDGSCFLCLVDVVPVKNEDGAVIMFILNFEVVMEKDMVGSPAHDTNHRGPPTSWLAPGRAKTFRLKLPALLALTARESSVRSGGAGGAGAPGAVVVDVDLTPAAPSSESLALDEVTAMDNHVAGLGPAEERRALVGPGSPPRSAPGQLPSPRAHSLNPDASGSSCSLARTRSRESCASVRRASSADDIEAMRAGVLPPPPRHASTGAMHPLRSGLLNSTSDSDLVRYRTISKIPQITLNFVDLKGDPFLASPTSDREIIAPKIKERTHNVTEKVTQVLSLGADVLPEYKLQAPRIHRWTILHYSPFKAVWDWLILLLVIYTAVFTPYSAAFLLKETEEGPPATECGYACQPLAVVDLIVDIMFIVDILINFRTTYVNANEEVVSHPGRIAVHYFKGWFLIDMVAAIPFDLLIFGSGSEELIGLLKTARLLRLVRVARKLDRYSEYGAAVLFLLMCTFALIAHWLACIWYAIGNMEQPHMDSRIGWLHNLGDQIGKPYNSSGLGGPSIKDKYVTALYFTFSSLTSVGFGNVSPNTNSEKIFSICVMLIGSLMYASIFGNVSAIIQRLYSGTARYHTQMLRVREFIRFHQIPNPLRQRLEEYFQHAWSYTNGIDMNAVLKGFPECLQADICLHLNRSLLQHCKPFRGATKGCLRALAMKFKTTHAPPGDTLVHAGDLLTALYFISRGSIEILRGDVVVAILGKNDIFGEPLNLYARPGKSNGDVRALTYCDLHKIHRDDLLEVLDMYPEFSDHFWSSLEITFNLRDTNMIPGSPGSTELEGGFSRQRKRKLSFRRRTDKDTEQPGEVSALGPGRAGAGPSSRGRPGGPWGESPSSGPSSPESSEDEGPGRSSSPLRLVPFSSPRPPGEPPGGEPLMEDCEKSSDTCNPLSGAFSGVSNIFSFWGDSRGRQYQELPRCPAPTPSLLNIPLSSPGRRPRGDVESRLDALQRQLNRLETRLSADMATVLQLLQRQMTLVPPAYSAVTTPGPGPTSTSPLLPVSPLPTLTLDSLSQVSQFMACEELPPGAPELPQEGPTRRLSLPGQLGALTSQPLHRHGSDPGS
PI3-kinase p110-alpha/p85-alpha, sequence (P42336 whole entry E542K, looked up): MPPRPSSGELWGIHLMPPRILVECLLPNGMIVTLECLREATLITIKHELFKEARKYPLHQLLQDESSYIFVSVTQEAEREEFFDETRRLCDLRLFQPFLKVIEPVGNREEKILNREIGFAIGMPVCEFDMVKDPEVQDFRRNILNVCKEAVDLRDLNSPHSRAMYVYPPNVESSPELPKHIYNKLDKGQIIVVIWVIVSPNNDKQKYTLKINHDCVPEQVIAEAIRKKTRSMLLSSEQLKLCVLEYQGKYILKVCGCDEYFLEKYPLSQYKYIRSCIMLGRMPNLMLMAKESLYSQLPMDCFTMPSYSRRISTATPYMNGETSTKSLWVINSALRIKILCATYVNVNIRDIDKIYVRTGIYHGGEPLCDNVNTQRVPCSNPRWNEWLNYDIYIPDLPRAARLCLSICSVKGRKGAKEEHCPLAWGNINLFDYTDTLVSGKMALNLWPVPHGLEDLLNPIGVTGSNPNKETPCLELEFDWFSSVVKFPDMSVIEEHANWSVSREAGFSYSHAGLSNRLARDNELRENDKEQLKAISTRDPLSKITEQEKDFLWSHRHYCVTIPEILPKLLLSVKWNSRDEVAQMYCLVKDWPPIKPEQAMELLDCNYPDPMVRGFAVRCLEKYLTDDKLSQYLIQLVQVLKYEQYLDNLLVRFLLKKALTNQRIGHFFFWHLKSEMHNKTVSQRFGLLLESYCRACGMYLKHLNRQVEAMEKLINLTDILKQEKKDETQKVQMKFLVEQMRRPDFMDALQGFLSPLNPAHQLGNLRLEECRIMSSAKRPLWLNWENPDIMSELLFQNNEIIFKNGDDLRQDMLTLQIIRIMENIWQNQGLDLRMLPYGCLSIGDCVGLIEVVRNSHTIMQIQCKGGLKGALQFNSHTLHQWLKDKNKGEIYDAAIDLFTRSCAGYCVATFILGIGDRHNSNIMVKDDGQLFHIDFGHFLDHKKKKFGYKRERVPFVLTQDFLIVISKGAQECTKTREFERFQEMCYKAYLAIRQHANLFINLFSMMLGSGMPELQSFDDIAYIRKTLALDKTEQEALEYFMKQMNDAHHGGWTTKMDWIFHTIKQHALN
Cytochrome P450 3A4, sequence (P08684 whole entry): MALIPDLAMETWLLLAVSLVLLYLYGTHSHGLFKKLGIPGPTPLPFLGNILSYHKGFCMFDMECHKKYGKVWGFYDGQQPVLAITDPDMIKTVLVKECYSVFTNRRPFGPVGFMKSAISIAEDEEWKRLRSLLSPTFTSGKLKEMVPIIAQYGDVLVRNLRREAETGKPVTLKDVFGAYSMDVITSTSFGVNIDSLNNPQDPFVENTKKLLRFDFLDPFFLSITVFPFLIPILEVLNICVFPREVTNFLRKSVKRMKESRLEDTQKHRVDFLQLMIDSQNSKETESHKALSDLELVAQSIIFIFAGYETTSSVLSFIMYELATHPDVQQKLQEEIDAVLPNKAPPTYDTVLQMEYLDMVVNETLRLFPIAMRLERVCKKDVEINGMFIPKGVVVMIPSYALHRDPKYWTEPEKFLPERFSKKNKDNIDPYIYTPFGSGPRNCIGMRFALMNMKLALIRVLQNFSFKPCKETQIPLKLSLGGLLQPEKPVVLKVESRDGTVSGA
Cytochrome P450 2D6, sequence (P10635 whole entry): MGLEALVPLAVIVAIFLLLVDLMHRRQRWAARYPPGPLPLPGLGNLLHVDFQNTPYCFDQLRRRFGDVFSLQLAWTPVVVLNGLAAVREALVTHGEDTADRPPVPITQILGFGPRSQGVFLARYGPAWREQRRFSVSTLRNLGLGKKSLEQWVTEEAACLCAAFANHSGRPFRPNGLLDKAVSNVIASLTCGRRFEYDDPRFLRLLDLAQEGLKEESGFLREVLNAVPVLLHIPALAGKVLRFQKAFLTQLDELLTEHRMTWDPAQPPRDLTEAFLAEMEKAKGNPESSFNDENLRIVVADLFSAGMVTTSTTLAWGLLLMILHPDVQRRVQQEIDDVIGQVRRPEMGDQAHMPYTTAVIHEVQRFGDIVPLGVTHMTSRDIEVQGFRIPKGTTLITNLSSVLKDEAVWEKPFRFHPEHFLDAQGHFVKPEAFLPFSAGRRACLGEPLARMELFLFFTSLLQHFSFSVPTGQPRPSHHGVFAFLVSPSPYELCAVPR
PI3K p110 beta/p85 alpha, sequence (P27986 whole entry): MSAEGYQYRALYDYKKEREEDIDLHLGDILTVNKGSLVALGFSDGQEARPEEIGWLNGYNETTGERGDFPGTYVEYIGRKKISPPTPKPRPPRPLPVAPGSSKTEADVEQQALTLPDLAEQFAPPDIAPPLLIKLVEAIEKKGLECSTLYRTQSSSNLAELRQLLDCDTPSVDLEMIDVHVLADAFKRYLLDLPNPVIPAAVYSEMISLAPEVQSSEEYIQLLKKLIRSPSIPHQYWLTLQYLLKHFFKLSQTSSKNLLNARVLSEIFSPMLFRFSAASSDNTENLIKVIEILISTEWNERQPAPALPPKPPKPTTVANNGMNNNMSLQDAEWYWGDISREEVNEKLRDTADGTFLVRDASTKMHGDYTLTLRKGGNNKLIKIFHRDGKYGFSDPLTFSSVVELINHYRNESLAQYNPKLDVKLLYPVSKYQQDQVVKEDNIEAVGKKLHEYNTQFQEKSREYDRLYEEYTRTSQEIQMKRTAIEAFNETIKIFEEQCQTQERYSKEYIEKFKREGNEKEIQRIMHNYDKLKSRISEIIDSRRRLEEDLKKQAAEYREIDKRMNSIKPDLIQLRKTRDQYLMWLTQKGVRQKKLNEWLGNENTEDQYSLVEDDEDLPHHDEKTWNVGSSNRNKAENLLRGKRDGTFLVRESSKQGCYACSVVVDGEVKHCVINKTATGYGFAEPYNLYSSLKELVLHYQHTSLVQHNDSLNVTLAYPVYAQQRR
PI3K p110 beta/p85 alpha, sequence (P42338 whole entry): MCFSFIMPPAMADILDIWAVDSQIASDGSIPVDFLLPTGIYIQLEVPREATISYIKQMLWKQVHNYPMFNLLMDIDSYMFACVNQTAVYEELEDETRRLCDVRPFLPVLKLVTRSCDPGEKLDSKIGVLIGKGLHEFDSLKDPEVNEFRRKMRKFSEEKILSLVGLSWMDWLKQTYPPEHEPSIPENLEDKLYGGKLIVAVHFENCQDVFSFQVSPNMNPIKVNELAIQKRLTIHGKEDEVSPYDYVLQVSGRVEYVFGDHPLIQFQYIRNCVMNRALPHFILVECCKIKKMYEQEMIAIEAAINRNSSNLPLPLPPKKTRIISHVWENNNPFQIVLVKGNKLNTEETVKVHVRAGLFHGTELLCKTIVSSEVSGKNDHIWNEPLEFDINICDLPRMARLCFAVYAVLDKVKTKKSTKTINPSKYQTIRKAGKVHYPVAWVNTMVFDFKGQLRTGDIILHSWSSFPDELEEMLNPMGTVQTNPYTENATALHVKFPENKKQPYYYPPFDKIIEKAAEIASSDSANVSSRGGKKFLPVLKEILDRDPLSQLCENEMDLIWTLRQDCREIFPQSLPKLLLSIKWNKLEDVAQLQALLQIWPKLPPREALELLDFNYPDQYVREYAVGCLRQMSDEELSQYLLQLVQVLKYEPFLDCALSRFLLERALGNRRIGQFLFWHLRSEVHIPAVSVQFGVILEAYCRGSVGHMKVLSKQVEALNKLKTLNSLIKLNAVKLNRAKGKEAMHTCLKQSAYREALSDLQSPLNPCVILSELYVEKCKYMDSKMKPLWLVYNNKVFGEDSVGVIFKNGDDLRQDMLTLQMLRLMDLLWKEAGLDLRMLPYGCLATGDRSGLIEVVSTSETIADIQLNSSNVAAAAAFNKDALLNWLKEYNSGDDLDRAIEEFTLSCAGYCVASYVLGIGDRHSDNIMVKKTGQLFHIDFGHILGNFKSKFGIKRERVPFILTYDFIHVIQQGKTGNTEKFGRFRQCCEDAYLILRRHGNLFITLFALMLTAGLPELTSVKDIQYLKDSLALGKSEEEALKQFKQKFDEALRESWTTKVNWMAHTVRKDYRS

COc1ncc2cc1NS(=O)(=O)c1cccc(c1)C(=O)NCc1cncc(c1)-c1cnc3ccc-2cn13
IC50 (Cytochrome P450 3A4): > 30000 nM | EC50 [1]: 0.46 nM | half-life [2]: 2.59 h | EC50 [3]: 0.14 nM | Ratio IC50 (Homo sapiens): 4.1 | AUC(0-inf) [4]: 4480 ng·h/mL | Vd [5]: 5.98 L/kg | IC50 (Cytochrome P450 2C9): > 30000 nM | IC50 (Cytochrome P450 1A2): > 30000 nM | IC50 (Cytochrome P450 2D6): > 30000 nM | concentration at 8 h [6]: 202 ng/mL | IC50 [7]: > 30000 nM | bioavailability [8]: 84.6% | Ki (PI3K p110 beta/p85 alpha): 0.94 nM | Ki [9]: 0.27 nM | Ki [10]: 0.14 nM | Tmax [11]: 0.5 h | Cmax [12]: 1570 ng/mL | EC50 [13]: 0.17 nM

Reference: ChEMBL document CHEMBL4819017 (Eur J Med Chem, 2021)
